Data set [1] has as its target cGMP-specific 3',5'-cyclic phosphodiesterase (Homo sapiens, UniProt O76074). The experiment in a line: Inhibition of PDE5.
Data set [2] is described as follows: Selectivity ratio of IC50 for PDE6 to IC50 for PDE5. A digest of the protocol:
(§1)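 Fold selectivity calculated as PDE11 IC50/PDE5 IC50 or PDE6 IC50/PDE5 IC50, with IC50 values in nM.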

Data set [3] is described as follows: Selectivity ratio of IC50 for PDE11 to IC50 for PDE5. A digest of the protocol: as §1
A short description of data set [4]: Volume of distribution in dog. Type of data set: ADME, organism-based, Canis lupus familiaris. As to conditions: in vivo. A digest of the protocol: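 Volume of distribution expressed in L/kg.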
Data set [5] can be described thus: Solubility of the compound at pH 6.5. Type of data set: physicochemical. To be noted: buffer.
The nature of data set [6]: Clearance in dog at 2 mg/kg. More on the design: dose 2 mg/kg. Type of data set: ADME, organism-based, Canis lupus familiaris. As to conditions: in vivo. In a few lines: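 Clearance in mL/min/kg after a 2 mpk dose (n = 3) in vehicle 70% PEG400/20% 0.05 M citrate buffer/10% ethanol, pH 5.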
A short description of data set [7]: Clearance in rat at 2 mg/kg at pH 5. Type of data set: ADME, organism-based. Details: dose 2 mg/kg. To be noted: in vivo.
A further data set is filed under the species Rattus norvegicus. The experiment in a line: Unbound volume of distribution in rat. The format is ADME, organism-based. To be noted: in vivo.
Data set [8] in a line: Metabolic stability in human liver microsomes assessed as compound remaining after 1 hr. The format is ADME, Microsome. As to conditions: read-out: Stability. In a few lines:
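Human liver microsomes; percent parent compound remaining after 1 h incubation.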

Data set [9] in a line: Volume of distribution in rat. Type of data set: ADME, organism-based. As to conditions: in vivo.
Data set [10] in a line: Oral bioavailability in rat at 2 mg/kg. Type of data set: ADME, organism-based. To be noted: in vivo.

pIC50: −log10 of the molar value. In brackets after ≈: the same amount, converted by molar mass.

We go through 34 molecules from ChEMBL document CHEMBL1914420, “Investigation of the pyrazinones as PDE5 inhibitors: evaluation of regioisomeric projections into the solvent region” (Bioorg Med Chem Lett, 2011).

In turn, `CCCOCCn1c(=O)nc(N2CCN(CCO)CC2)c2ncc(-c3ccc(OC)nc3)cc21` had a pIC50 in data set [1] of 8.79. Further, the results for the Ratio IC50 in data set [2] and in data set [3] were 381 and above 1220, respectively.
As to `CCCOCCn1c(=O)nc(N[C@@H]2CCCC[C@H]2C(=O)O)c2nnc(-c3ccc(OC)nc3)cc21` (racemic), the pIC50 in data set [1] is 9.57. Moreover, the Ratio IC50 in data set [2] was found to be 47; in data set [3], 1390.
In [1], `CCCOCCn1c(=O)nc(N2CCN(CC(=O)O)CC2)c2nnc(-c3ccc(OC)nc3)cc21` had a pIC50 of 10.00. Also, the values for the Ratio IC50 in data set [2] and in data set [3] were 143 and 1330, respectively.
The molecule `CCOCCn1c(=O)nc(NC2CCC(O)CC2)c2nnc(-c3ccc(OC)nc3)cc21` (stereo unspecified) had a pIC50 in data set [1] of 9.44.
On the same count and under the same terms, then `CCCOCCn1c(=O)nc(NC2CCCC(C(=O)O)C2)c2nnc(-c3ccc(OC)nc3)cc21` (stereo unspecified), with 11.00.
`CCOCCn1c(=O)nc(NCC(=O)N(C)C)c2nnc(-c3ccc(OC)nc3)cc21`: in [1], the pIC50 was 8.83. Besides, the figures for the Ratio IC50 in data set [2] and in data set [3] were 119 and 199, respectively.
As for `CCCOCCn1c(=O)nc(NCCOC(C)C)c2cnc(-c3ccc(OC)nc3)cc21`, the pIC50 in data set [1] was 10.00. The Ratio IC50 in data set [2] amounted to 450; in data set [3], 9560.
`CCCOCCn1c(=O)nc(NCCC(=O)O)c2nnc(-c3ccc(OC)nc3)cc21` showed a pIC50 in data set [1] of 10.30. The Ratio IC50 in data set [2] came out at 139; in [3], 250.
As for `CCCOCCn1c(=O)nc(N2CCC(C(=O)O)CC2)c2nnc(-c3ccc(OC)nc3)cc21`, in [1], the negative-log IC50 (pIC50) is 11.00. Moreover, the Ratio IC50 was found to be 119 in [2] and 532 in data set [3].
Turning to `CCCOCCn1c(=O)nc(NC2CCC(O)CC2)c2cnc(-c3ccc(OC)nc3)cc21` (stereo unspecified), the pIC50 in data set [1] was 10.30. The Ratio IC50 in data set [2] was 675; in data set [3], 3950.
In the case of `CCCOCCn1c(=O)nc(NCC(=O)N(C)C)c2nnc(-c3ccc(OC)nc3)cc21`, the pIC50 in data set [1] is 9.36. In addition, the Ratio IC50 is 296 in data set [2] and 277 in data set [3].
The molecule `CCOCCn1c(=O)nc(N2CCN(CCO)CC2)c2nnc(-c3ccc(OC)nc3)cc21` had a pIC50 in [1] of 8.61. Moreover, the results for the Ratio IC50 in [2] and in [3] were 98 and 286, respectively.
For `CCCOCCn1c(=O)nc(N[C@@H]2CCCC[C@@H]2C(=O)O)c2nnc(-c3ccc(OC)nc3)cc21` (racemic) the same measures were 10.70, 110 and 296.
For the molecule `CCCOCCn1c(=O)nc(N2CCN(CCO)CC2)c2cnc(-c3ccc(OC)nc3)cc21`, in data set [1], the pIC50 was 8.86. The Ratio IC50 in data set [2] is 181; in data set [3], above 1450.
`CCCOCCn1c(=O)nc(NCCN2CCOCC2)c2nnc(-c3ccc(OC)nc3)cc21` gave a pIC50 in [1] of 10.05. Further, the Ratio IC50 came to 573 in [2] and 6820 in data set [3].
For the molecule `CCCOCCn1c(=O)c(N2CCN(CCO)CC2)nc2ncc(-c3ccc(OC)nc3)cc21`, the pIC50 in [1] is 9.46. Further, the figures for the Ratio IC50 in data set [2] and in [3] were 245 and 1770, respectively.
The molecule `CCCOCCn1c(=O)nc(N2CCC(CC(=O)O)CC2)c2nnc(-c3ccc(OC)nc3)cc21` had a pIC50 in data set [1] of 10.40. The values for the Ratio IC50 in data set [2] and in data set [3] were 254 and 1060, respectively.
`COc1ccc(-c2cc3c(nn2)c(NC2CCC(O)CC2)nc(=O)n3CCOCC(F)(F)F)cn1` (stereo unspecified) showed a pIC50 in data set [1] of 10.40.
As for `CCCOCCn1c(=O)nc(NCCN2CCOCC2)c2cnc(-c3ccc(OC)nc3)cc21`, the pIC50 in data set [1] was 10.10. The Ratio IC50 worked out at 334 in data set [2] and 9050 in [3].
Regarding `CCCOCCn1c(=O)nc(N2CCCC(C(=O)O)C2)c2nnc(-c3ccc(OC)nc3)cc21` (stereo unspecified), the pIC50 in [1] was 10.22. Further, the Ratio IC50 in data set [2] is 162; in data set [3] it was 297.
For `CCCOCCn1c(=O)nc(N[C@H](C)C(=O)O)c2nnc(-c3ccc(OC)nc3)cc21` the same measures were 9.89, 110 and 76.
In [1], `CCCOCCn1c(=O)nc(NC2CCC(O)CC2)c2ncc(-c3ccc(OC)nc3)cc21` (stereo unspecified) gave a pIC50 of 10.00. Moreover, the Ratio IC50 in data set [2] is 1020; in [3], 3830.
In data set [1], `CCCOCCn1c(=O)nc(NC(C)(C)C(=O)O)c2nnc(-c3ccc(OC)nc3)cc21` showed a pIC50 of 10.30. The Ratio IC50 in [2] worked out at 145; in data set [3], 129.
With `CCCOCCn1c(=O)c(NC2CCC(O)CC2)nc2ncc(-c3ccc(OC)nc3)cc21` (stereo unspecified), the values for the Ratio IC50 in [2] and in data set [3] were 48 and 675, respectively.
For `CCCOCCn1c(=O)c(N2CCN(CCO)CC2)nc2cnc(-c3ccc(OC)nc3)cc21` the same measures were 157 and 2460.
With `CCCOCCn1c(=O)c(NC2CCC(O)CC2)nc2cnc(-c3ccc(OC)nc3)cc21` (stereo unspecified), the Vd stood at 3.5 L/kg in [4] and 1.35 L/kg in [9]. The molecule also gave a pIC50 in [1] of 10.30. For the same molecule, in data set [5], the concentration in solution (solubility) was 21 µM (≈ 9.52 µg/mL). The clearance in data set [6] and in data set [7] was 5.5 mL/min/kg each time. Further, the Ratio IC50 came out at 200 in data set [2] and 1320 in data set [3]. In the data set listed under Rattus norvegicus, this molecule returned a Vdu of 96 L/kg. In data set [8], the remaining at 1 h came out at 84%. The molecule further yielded a bioavailability in data set [10] of 50%.
Molecule `CCCOCCn1c(=O)nc(NC2CCC(C(=O)O)CC2)c2nnc(-c3ccc(OC)nc3)cc21` (stereo unspecified) had a pIC50 in data set [1] of 10.70. Also, the Ratio IC50 in data set [2] was 246; in [3], 541.
Taken in the same sequence, the figures for `CCCOCCn1c(=O)nc(NC2CCNCC2)c2nnc(-c3ccc(OC)nc3)cc21` were 8.88, 576 and 1530.
Taken in the same sequence, the figures for `COc1ccc(-c2cc3c(nn2)c(N2CCN(CCO)CC2)nc(=O)n3CCOCC(F)(F)F)cn1` were 9.19, 818 and above 311.
The molecule `CCCOCCn1c(=O)nc(N2CCN(CCO)CC2)c2nnc(-c3ccc(OC)nc3)cc21` showed a pIC50 in [1] of 8.89. Moreover, the results for the Ratio IC50 in [2] and in data set [3] were 124 and 834, respectively.
On to `CCCOCCn1c(=O)c(NCCN2CCOCC2)nc2cnc(-c3ccc(OC)nc3)cc21`, for which the Ratio IC50 in data set [2] was determined as 158; in [3] it was 4860.
Take `CCCOCCn1c(=O)nc(NCCO)c2nnc(-c3ccc(OC)nc3)cc21`: in data set [1], the pIC50 is 9.66. Further, the Ratio IC50 in [2] came to 290; in data set [3], 240.
For `COc1ccc(-c2cc3c(nn2)c(NCC(=O)N(C)C)nc(=O)n3CCOCC(F)(F)F)cn1` the same measures were 9.42, 2200 and 4170.
In the case of `CCCOCCn1c(=O)nc(N2CCC(O)CC2)c2nnc(-c3ccc(OC)nc3)cc21`, the pIC50 in [1] was 9.55. The Ratio IC50 amounted to 194 in data set [2] and 240 in data set [3].
